Measured values pooled from the literature.
Compare with care: the assays were run in different laboratories.
Read-out: cell growth or viability

The inhibition of O=C1Nc2ccccc2C1=NNc1nnc2n1N=C(c1ccccc1)CS2 is reported as 41% (OVCAR-4; SRB; 10 µM).
With CC(C)C[C@H](NC(=O)[C@H](Cc1ccccc1)NC(=O)c1cnccn1)B(O)O the IC50 was 9.9 nM (HCC38; ATP luminescence).
COc1cc(-c2ccc(-c3ccc(C(=N)N)nc3)s2)cc(OC)c1OC has a GI50 of 2690 nM (OVCAR-4; SRB).
With CCN(CC)CCNC(=O)c1c(C)[nH]c(/C=C2\C(=O)Nc3ccc(F)cc32)c1C the inhibition was 85.7% (A549; 30 µM).
With Cn1nnc2c(C(N)=O)ncn2c1=O the EC50 was 173000 nM (AZ-521).
CCOc1ccc(/C=C2\SC(=S)N(CC(=O)Nc3ccccc3)C2=O)cc1 gave an inhibition of 48.2% (A549; MTT; 10 µM).
COc1cccc(Oc2ccccc2NC(=O)CNC(=O)c2cccc3ccccc23)c1 has a GI50 of 776 nM (OVCAR-4; SRB; 48 h).
With COc1cccc(NC(=O)CN2C(=O)/C(=C/c3cccs3)SC2=S)c1 the inhibition was 12.4% (A549; MTT; 10 µM).
For COc1ccc(-c2ccc(-c3ccc(C(=N)N)nc3)s2)cc1Cl, the GI50 was 1740 nM (OVCAR-4; SRB).
For NC(=O)c1cc(Cl)ccc1NC(=O)COc1ccccc1, the GI50 was over 100000 nM (OVCAR-4).
For COc1cccc(NC(=O)CN2C(=O)/C(=C/c3ccco3)SC2=S)c1, the inhibition was 13.7% (A549; MTT; 10 µM).
